Drawing on PubChem BioAssay, this text covers outcome, activation and potentiation for 30 molecules.

Test [1] in a line: thallium flux activation in parental CHO cells, counter-screen for KCNQ1 potentiator project (AID 493006;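 active means duplicate-averaged activation above buffer control mean plus 5 SD of those controls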;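 on activation: fluorescence ratio of max minus min over baseline after K+ and Tl+ depolarization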). The settings on record: parental CHO-K1 cells, FluxOR thallium flux, at 10 µM; hits give high values. An outline of the steps:
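Material: parental CHO-K1 cells, FluxOR dye-loaded; Also added: Potassium/thallium depolarization pulse; Schedule: overnight 37 °C plating, 90 min dye, 20 min dark compound; Signal: kinetic FluxOR fluorescence, 10 s baseline, 110 s after stimulus.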

The target of test [2] is Potassium voltage-gated channel subfamily KQT member 1 (Homo sapiens) (UniProt P51787). Briefly: KCNQ1 potassium channel potentiators, confirmation, FluxOR thallium flux, CHO cells, duplicates (AID 493007;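 active means potentiation averaged over duplicate wells exceeding buffer-only control mean by more than 3 SD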;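 on outcome: cells depolarized by a potassium plus thallium sulfate stimulus after compound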). Conditions: KCNQ1 cell line, FluxOR thallium flux fluorescence, at 10 µM; hits give high values, % of reference activator effect, buffer zero. An outline of the steps: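 System: KCNQ1-expressing CHO cell line; technique: kinetic thallium influx fluorescence with FluxOR dye, 10 s baseline, 110 s post-stimulus; timing: dye 90 min then compound 20 min, both at room temperature; controls: buffer-only wells as 0% and R-L3 activator as 100%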

Test [3] concerns the target Potassium voltage-gated channel subfamily KQT member 2 (Rattus norvegicus) (UniProt O88943). Briefly: rat KCNQ2 channel potentiation, selectivity assay for KCNQ1 potentiator project, KCNQ2-CHO-K1 cells (AID 493009).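 Further: assay conditions were tuned for KCNQ1 rather than KCNQ2 modulators; signal is max minus min fluorescence divided by baseline after thallium stimulus.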 The settings on record: FluxOR thallium flux fluorescence, at 10 µM; hits give high values, scaled: buffer 0, activator control 100.
The target of test [4] is Potassium voltage-gated channel subfamily KQT member 1 (Homo sapiens) (UniProt P51787). Briefly: KCNQ1 channel current potentiators, confirmation, orthogonal assay for KCNQ1 potentiator project, IonWorks patch clamp, KCNQ1-CHO cells (AID 493184;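 active means current rise at least 3 SD above the untreated control mean in each of two repeat wells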). Conditions: automated patch clamp current, at 10 µM; hits give high values. In a few lines: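 Test system: KCNQ1-expressing CHO cells. Medium: pH 7.4 external bath. Probe or stimulus: voltage step from -90 mV holding to +40 mV, 2,000 ms. Compound: 10 µM final, single point. Detection: automated perforated-patch electrophysiology. Read-out: percent current increase versus pre-compound level. Repeats: two replicates.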

Calls of active or inactive are those of the source.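 How the source made its calls, unless noted: active means mean duplicate potentiation above the buffer control mean plus 5 SD of buffer wells; inactive means the rest.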

Chain of Potassium voltage-gated channel subfamily KQT member 2 (Rattus norvegicus) (O88943 whole entry, looked up): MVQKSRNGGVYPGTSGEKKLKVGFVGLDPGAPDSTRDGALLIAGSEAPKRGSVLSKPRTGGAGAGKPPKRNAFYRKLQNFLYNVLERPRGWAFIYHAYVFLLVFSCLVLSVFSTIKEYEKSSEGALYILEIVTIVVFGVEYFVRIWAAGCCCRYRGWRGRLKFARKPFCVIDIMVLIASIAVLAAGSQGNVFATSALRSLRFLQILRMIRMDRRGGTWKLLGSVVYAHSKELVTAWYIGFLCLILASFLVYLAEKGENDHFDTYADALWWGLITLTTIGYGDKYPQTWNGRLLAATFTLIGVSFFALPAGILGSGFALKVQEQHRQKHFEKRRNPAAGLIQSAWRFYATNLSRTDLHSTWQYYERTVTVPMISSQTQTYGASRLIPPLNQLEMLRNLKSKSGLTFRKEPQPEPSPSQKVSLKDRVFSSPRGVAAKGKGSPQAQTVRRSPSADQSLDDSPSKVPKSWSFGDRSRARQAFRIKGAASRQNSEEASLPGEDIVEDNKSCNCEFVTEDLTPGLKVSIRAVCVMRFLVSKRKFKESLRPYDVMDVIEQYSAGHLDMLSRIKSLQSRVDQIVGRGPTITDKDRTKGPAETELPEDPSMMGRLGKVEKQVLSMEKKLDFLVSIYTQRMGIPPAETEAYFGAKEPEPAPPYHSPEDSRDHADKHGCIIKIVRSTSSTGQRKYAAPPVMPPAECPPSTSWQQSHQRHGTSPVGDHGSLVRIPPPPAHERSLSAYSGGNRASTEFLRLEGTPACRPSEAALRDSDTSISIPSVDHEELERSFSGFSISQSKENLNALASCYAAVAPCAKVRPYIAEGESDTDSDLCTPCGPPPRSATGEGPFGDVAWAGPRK
Chain of Potassium voltage-gated channel subfamily KQT member 1 (Homo sapiens) (P51787 whole entry, looked up): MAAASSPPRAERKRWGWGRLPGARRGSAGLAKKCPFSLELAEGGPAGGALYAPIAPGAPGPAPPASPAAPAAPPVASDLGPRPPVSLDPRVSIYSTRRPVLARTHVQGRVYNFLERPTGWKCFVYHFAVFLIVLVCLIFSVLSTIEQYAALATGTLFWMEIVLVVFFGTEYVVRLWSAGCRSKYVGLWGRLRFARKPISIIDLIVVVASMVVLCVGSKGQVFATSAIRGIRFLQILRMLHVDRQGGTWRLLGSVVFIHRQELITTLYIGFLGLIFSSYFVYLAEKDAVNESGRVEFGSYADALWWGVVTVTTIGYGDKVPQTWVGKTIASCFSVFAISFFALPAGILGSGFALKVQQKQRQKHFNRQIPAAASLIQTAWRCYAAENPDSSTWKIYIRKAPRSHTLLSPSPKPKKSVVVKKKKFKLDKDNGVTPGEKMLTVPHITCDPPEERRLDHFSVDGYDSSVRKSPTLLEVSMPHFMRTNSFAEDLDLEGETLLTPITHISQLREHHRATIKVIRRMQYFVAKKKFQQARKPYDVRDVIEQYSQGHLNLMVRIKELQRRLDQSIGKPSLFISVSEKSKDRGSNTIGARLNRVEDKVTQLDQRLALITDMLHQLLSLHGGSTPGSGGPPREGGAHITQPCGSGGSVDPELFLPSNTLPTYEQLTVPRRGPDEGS

As to `Cc1ccc(C)c(NS(=O)(=O)c2cc(C(=O)NCc3ccccn3)ccc2Cl)c1`, the result in test [1], in test [2], in test [3] and in test [4] was inactive.

Consider `Cc1snnc1C(=O)NC(=S)Nc1ccccc1`, for which the activation in test [1] was 205% (active). Also, the potentiation is 90% (active) in test [2] and 270% (active) in test [3]. Moreover, the outcome in test [4] was inactive.

As for `Fc1cccc2sc(Nc3nnc(-c4ccccc4)o3)nc12`, the activation in test [1] is 531% (active). Besides, the potentiation in test [2] is 198% (active); in test [3], 481% (active). Besides, the outcome in test [4] was inactive.

On to `CC(C)NC(=O)C1CCN(c2ccc(S(=O)(=O)N3CCOCC3)cc2Cl)CC1`, for which the outcome in test [1], in test [2], in test [3] and in test [4] was inactive.

As for `COc1ccccc1C(=O)NNC(=O)C(=O)NCc1ccccc1`, in test [1], the activation was 188% (active). In addition, the figures for the potentiation in test [2] and in test [3] were 59.5% (active) and 218% (active), respectively. Besides, in test [4], the outcome was inactive.

Consider `COc1cccc(C2=NOC(C(=O)NCc3cccs3)C2)c1` (stereo not given), for which the result in test [1], in test [2], in test [3] and in test [4] was inactive.

In the case of `CCC1(c2ccc(Cl)cc2)NC(=S)N(c2ccc(C)cc2)N1` (stereo not given), the activation in test [1] was 574% (active). The values for the potentiation in test [2] and in test [3] were 302% (active) and 604% (active), respectively. Also, in test [4], the result was inactive.

Turning to `O=S(=O)(c1cc(F)cc(F)c1)N1CCN(c2ncccn2)CC1`, the outcome in test [1], in test [2], in test [3] and in test [4] was inactive.

Take `Cc1ccc2nsnc2c1S(=O)(=O)Nc1cccc2nsnc12`: the activation in test [1] is 143% (active). Moreover, the results for the potentiation in test [2] and in test [3] were 26% (active) and 174% (active), respectively. The result in test [4] was inactive.

In the case of `COc1ccc(C(=O)N2CCC(n3nccc3NC(=O)C3CCOC3)CC2)cc1` (stereo not given), the result in test [1], in test [2], in test [3] and in test [4] was inactive.

Turning to `CN(C)CCCC1(O)c2ccccc2C=Cc2ccccc21`, the activation in test [1] was 139% (active). The potentiation in test [2] was 29% (active). Besides, the outcome in test [3] and in test [4] was inactive.

As for `CC(Sc1nnnn1-c1ccc(O)cc1)C(=O)NC1CCCCC1C` (stereo not given), the result in test [1], in test [2], in test [3] and in test [4] was inactive.

On to `COc1ccc(C(=O)On2c(-c3ccc(Br)cc3)nc3ccccc3c2=O)cc1`, for which the outcome in test [1], in test [2], in test [3] and in test [4] was inactive.

For `O=c1[nH]cc(N=Cc2cc(Cl)cc(Cl)c2O)c(=O)[nH]1`, in test [1], the activation was 188% (active). For the same molecule, the result in test [2], in test [3] and in test [4] was inactive.

`O=C(NC(=S)NCc1ccccc1)c1ccc(Br)o1`: the activation in test [1] was 434% (active). Further, the potentiation in test [2] was 313% (active); in test [3], 510% (active). In test [4], the outcome was inactive.

As for `COCCOC(=O)N/C=C\c1nc2ccccc2c(=O)[nH]1`, the result in test [1], in test [2], in test [3] and in test [4] was inactive.

For the molecule `Cc1ccc(-c2csc3nc[nH]c(=S)c23)cc1`, in test [1], the activation was 308% (active). Further, the potentiation in test [2] is 124% (active); in test [3], 300% (active). Besides, the result in test [4] was inactive.

Regarding `O=C1CC(c2cccs2)Cc2nc(NC(=O)C3CC3)ncc21` (stereo not given), the outcome in test [1], in test [2], in test [3] and in test [4] was inactive.

On to `COC(=O)c1sccc1NC(=S)NCc1ccc(Cl)cc1`, for which the activation in test [1] is 144% (active). Besides, the potentiation in test [2] is 62.5% (active). Further, the outcome in test [3] and in test [4] was inactive.

`Cc1[nH]n2c(=O)cc(C(C)(C)C)nc2c1-c1ccccc1`: the activation in test [1] was 227% (active). The potentiation in test [2] was 33.5% (active); in test [3] it was 224% (active). In addition, in test [4], the result was inactive.

In the case of `COC(=O)c1c(NC(=O)CC2SC(N)=NC2=O)sc2c1CCC(C)C2` (stereo not given), the outcome in test [1], in test [2], in test [3] and in test [4] was inactive.

For `COC(=O)c1ccc(NC(=S)NC(=O)c2c(Cl)cnn2C)cc1`, in test [1], the activation was 142% (active). For the same molecule, the potentiation in test [2] is 26% (active). Further, the outcome in test [3] and in test [4] was inactive.

Regarding `COc1ccc(CN2C(=O)C(O)(CC(=O)c3ccc4c(c3)OCO4)c3ccccc32)cc1OC` (stereo not given), the outcome in test [1], in test [2], in test [3] and in test [4] was inactive.

On to `CC(Oc1ccc(Br)cc1)c1nc2c3ccccc3nc(=S)n2[nH]1` (stereo not given), for which, in test [1], the activation is 227% (active). In addition, the potentiation in test [2] is 45.5% (active); in test [3], 178% (active). The result in test [4] was inactive.

As to `S=c1[nH]nc(-c2ccco2)n1/N=C/c1ccc(Cl)c(Cl)c1`, in test [1], the activation was 512% (active). Besides, the values for the potentiation in test [2] and in test [3] were 290% (active) and 145% (active), respectively. In addition, the result in test [4] was inactive.

Regarding `O=C1N(Cc2ccc(F)cc2)CCN1c1ccc(F)cc1`, in test [1], the activation was 149% (active). In addition, the potentiation in test [2] was 22% (active); in test [3], 144% (active). Also, the result in test [4] was inactive.

As for `COc1ccc(NC(=O)CCCSc2nc(-c3ccco3)cc(C(F)(F)F)n2)cc1OC`, the result in test [1], in test [2], in test [3] and in test [4] was inactive.

With `CC1CCCCC1NC(=S)NC(=O)c1cccs1` (stereo not given), the activation in test [1] is 181% (active). The potentiation was 100% (active) in test [2] and 300% (active) in test [3]. Further, the outcome in test [4] was inactive.

For the molecule `CCN(C(=O)c1cc2cc3ccc(C)cc3nc2o1)c1ccc(OC)cc1`, the outcome in test [1], in test [2], in test [3] and in test [4] was inactive.

For the molecule `CCCC(=O)n1nc(-c2ccccc2)nc1N`, the result in test [1], in test [2], in test [3] and in test [4] was inactive.
